ChEMBL document CHEMBL1125583, “Synthesis of an (iodovinyl)misonidazole derivative for hypoxia imaging” (J Med Chem, 1991)

Columns and labels:
[1] = Compound was tested for the partition coefficient between octanol and water.; assay type: physicochemical
Method in brief: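 Octanol/water partition: octanol and water mutually pre-saturated for 24 h before the study; compound absorbance read at 318 nm in the water-saturated octanol phase and in the octanol-saturated water phase; coefficient taken as the ratio of the two absorbances.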

RIF-1 = assay: Anoxic/Oxic uptake ratio was measured in RIF-1 cell line at 3h.; assay type: functional, cell-based; conditions: Mus musculus
Method in brief: (§1)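 [131I]-labelled agent at 50 μM in 1 mL medium (25 mM HEPES), rinsed then replaced with fresh labelled medium. Monolayers (exponential or unfed plateau phase) held as thin film at 37 °C under 95% air/5% CO2 (oxic) or 95% N2/5% CO2 (anoxic) for 3 h. Cells trypsinized, gamma-counted, uptake as pmol/10^6 cells. Ratio = anoxic/oxic uptake, three plates.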

CaOs-1 cell line = assay: Anoxic/Oxic uptake ratio was measured in CaOs-1 cell line at 3h.; assay type: functional, cell-based; conditions: Canis lupus familiaris; method in brief: as §1
V79 = assay: Anoxic/Oxic uptake ratio was measured in V-79 cell line at 3h.; assay type: functional, cell-based; conditions: Cricetulus griseus; method in brief: as §1
Rattus norvegicus = species: Rattus norvegicus; assay: Anoxic/Oxic uptake ratio was measured in rat myocytes at 3h.; assay type: functional
Method in brief: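 Adult rat myocytes from collagenase dissociation, cultured overnight at 37 °C in modified MEM. Thin medium layer with 50 μM [131I]-labelled agent at 37 °C under 95% air/5% CO2 or 95% N2/5% CO2, anoxia confirmed by dithionite/methylene blue indicator. Cells rinsed cold, EtOH-fixed, counted microscopically, scraped and gamma-counted. Uptake as dpm per cells; eight plates.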

EMT6 = assay: Anoxic/Oxic uptake ratio was measured in EMT-6 cell line at 3h.; assay type: functional, cell-based; conditions: Mus musculus; method in brief: as §1

Row | SMILES | Partition coefficient [1] | Uptake ratio (RIF-1) | Uptake ratio (CaOs-1 cell line) | Uptake ratio (V79) | Uptake ratio (Rattus norvegicus) | Uptake ratio (EMT6)
1 | COC[C@H](O)Cn1cc(Br)nc1[N+](=O)[O-] | 2.87 |  |  |  |  | 
2 | O=[N+]([O-])c1nccn1C[C@@H](O)CF | 0.4 | 28.5 | 18 | 27.3 | 20.3 | 12.6
3 | O=[N+]([O-])c1nccn1C[C@@H](O)C/C=C/I | 2.52 | 23.2 | 10.2 | 12.5 | 22 | 11
4 | COC[C@H](O)Cn1ccnc1[N+](=O)[O-] | 0.41 |  |  |  |  | 
